Assay [1] concerns Candida albicans. Kind of assay: Antifungal activity against Candida albicans isolate CA4 biofilm assessed as viable fungal count per cm2 of silicone disk at 32 ug/ml after 48 hrs […]. Format: functional. An outline of the steps: (§1)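 Biofilms grown on serum-preconditioned silicone disks in RPMI 1640 for 24 h, PBS-washed, then exposed 48 h at 35°C on a rocker to caspofungin doubling dilutions spanning 0.25–128 μg/ml. Disks washed and sonicated/vortexed in PBS to release cells. Suspensions diluted in Butterfield buffer and plated on Sabouraud dextrose agar. Viable counts from three disks averaged as CFU/cm2.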
For orientation: Formazan colour is commonly taken as a measure of viable cells.

Assay [2] deals with Candida albicans. Kind of assay: Antifungal activity against Candida albicans isolate CA4 biofilm assessed as viable fungal count per cm2 of silicone disk at 64 ug/ml after 48 hrs […]. It counts as functional. The procedure, abridged:
as §1

Assay [3] relates to Candida albicans. Kind of assay: Antifungal activity against Candida albicans isolate CA4 biofilm assessed as viable fungal count per cm2 of silicone disk at 128 ug/ml after 48 hrs […]. Format: functional. The procedure, abridged: as §1
Assay [4] deals with Candida parapsilosis. Kind of assay: Antifungal activity against Candida parapsilosis isolate CP1 biofilm assessed as viable fungal count per cm2 of silicone disk at 0.25 ug/ml after 48 hrs […]. Format: functional. An outline of the steps: as §1
Assay [5] relates to Candida parapsilosis. Kind of assay: Antifungal activity against Candida parapsilosis isolate CP1 biofilm assessed as viable fungal count per cm2 of silicone disk at 0.5 ug/ml after 48 hrs […]. It counts as functional. The procedure, abridged: as §1
The test system of assay [6] is Candida parapsilosis. Kind of assay: Antifungal activity against Candida parapsilosis isolate CP1 biofilm assessed as viable fungal count per cm2 of silicone disk at 1 ug/ml after 48 hrs […]. Format: functional. The procedure, abridged: as §1
Assay [7] has as its system Candida parapsilosis. Kind of assay: Antifungal activity against Candida parapsilosis isolate CP1 biofilm assessed as viable fungal count per cm2 of silicone disk at 2 ug/ml after 48 hrs […]. It counts as functional. An outline of the steps: as §1
Assay [8] deals with Candida parapsilosis. Kind of assay: Antifungal activity against Candida parapsilosis isolate CP1 biofilm assessed as viable fungal count per cm2 of silicone disk at 4 ug/ml after 48 hrs […]. It counts as functional. The procedure, abridged: as §1
The subject of assay [9] is Candida parapsilosis. Kind of assay: Antifungal activity against Candida parapsilosis isolate CP1 biofilm assessed as viable fungal count per cm2 of silicone disk at 8 ug/ml after 48 hrs […]. Format: functional. An outline of the steps: as §1
In assay [10] the test system is Candida parapsilosis. Kind of assay: Antifungal activity against Candida parapsilosis isolate CP1 biofilm assessed as viable fungal count per cm2 of silicone disk at 16 ug/ml after 48 hrs […]. It counts as functional. An outline of the steps: as §1
Assay [11] relates to Candida parapsilosis. Kind of assay: Antifungal activity against Candida parapsilosis isolate CP1 biofilm assessed as viable fungal count per cm2 of silicone disk at 32 ug/ml after 48 hrs […]. Format: functional. The procedure, abridged:
as §1

The test system of assay [12] is Candida parapsilosis. Kind of assay: Antifungal activity against Candida parapsilosis isolate CP1 biofilm assessed as viable fungal count per cm2 of silicone disk at 64 ug/ml after 48 hrs […]. Format: functional. The procedure, abridged: as §1
The subject of assay [13] is Candida parapsilosis. Kind of assay: Antifungal activity against Candida parapsilosis isolate CP1 biofilm assessed as viable fungal count per cm2 of silicone disk at 128 ug/ml after 48 hrs […]. It counts as functional. An outline of the steps:
as §1

Assay [14] concerns Candida tropicalis. Kind of assay: Antifungal activity against Candida tropicalis isolate CT8 biofilm assessed as viable fungal count per cm2 of silicone disk at 0.25 ug/ml after 48 hrs […]. Format: functional. An outline of the steps: as §1
Assay [15] deals with Candida tropicalis. Kind of assay: Antifungal activity against Candida tropicalis isolate CT8 biofilm assessed as viable fungal count per cm2 of silicone disk at 0.5 ug/ml after 48 hrs […]. Format: functional. An outline of the steps: as §1
Assay [16] has as its system Candida tropicalis. Kind of assay: Antifungal activity against Candida tropicalis isolate CT8 biofilm assessed as viable fungal count per cm2 of silicone disk at 1 ug/ml after 48 hrs […]. It counts as functional. An outline of the steps:
as §1

Assay [17] concerns Candida tropicalis. Kind of assay: Antifungal activity against Candida tropicalis isolate CT8 biofilm assessed as viable fungal count per cm2 of silicone disk at 2 ug/ml after 48 hrs […]. It counts as functional. An outline of the steps: as §1
Assay [18] deals with Candida tropicalis. Kind of assay: Antifungal activity against Candida tropicalis isolate CT8 biofilm assessed as viable fungal count per cm2 of silicone disk at 4 ug/ml after 48 hrs […]. Format: functional. The procedure, abridged: as §1
Assay [19] relates to Candida tropicalis. Kind of assay: Antifungal activity against Candida tropicalis isolate CT8 biofilm assessed as viable fungal count per cm2 of silicone disk at 8 ug/ml after 48 hrs […]. Format: functional. The procedure, abridged:
as §1

In assay [20] the test system is Candida tropicalis. Kind of assay: Antifungal activity against Candida tropicalis isolate CT8 biofilm assessed as viable fungal count per cm2 of silicone disk at 16 ug/ml after 48 hrs […]. It counts as functional. An outline of the steps:
as §1

Assay [21] deals with Candida tropicalis. Kind of assay: Antifungal activity against Candida tropicalis isolate CT8 biofilm assessed as viable fungal count per cm2 of silicone disk at 32 ug/ml after 48 hrs […]. It counts as functional. The procedure, abridged: as §1
Assay [22] concerns Candida tropicalis. Kind of assay: Antifungal activity against Candida tropicalis isolate CT8 biofilm assessed as viable fungal count per cm2 of silicone disk at 64 ug/ml after 48 hrs […]. Format: functional. An outline of the steps: as §1
Assay [23] has as its system Candida tropicalis. Kind of assay: Antifungal activity against Candida tropicalis isolate CT8 biofilm assessed as viable fungal count per cm2 of silicone disk at 128 ug/ml after 48 hrs […]. It counts as functional. The procedure, abridged: as §1
Assay [24] has as its system Candida albicans. Kind of assay: Antifungal activity against Candida albicans isolate CA4 biofilm assessed as assessed as decrease in preformed fungal biofilm formation at 128 ug/ml after 48 hrs by scanning electron microscopy. It counts as functional, organism-based. An outline of the steps: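 Silicone disks preconditioned 24 h at 37°C in heat-inactivated human serum, seeded with 1 × 10^6 CFU/ml in MOPS-buffered RPMI 1640 (pH 7.0), 1.5 h attachment at 37°C with shaking, then grown 24 h. Washed biofilms exposed to 1.0, 16 or 128 μg/ml caspofungin in RPMI 1640, 48 h at 35°C on a rocker. Untreated controls in RPMI only. Fixed in 5% glutaraldehyde/cacodylate (pH 6.2), ethanol-dehydrated, HMDS air-dried, examined by SEM. Run in triplicate.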

The source made the active and inactive calls. The rule behind the calls is not given here.

`CC[C@H](C)C[C@H](C)CCCCCCCCC(=O)N[C@H]1C[C@@H](O)[C@@H](NCCN)NC(=O)[C@@H]2[C@@H](O)CCN2C(=O)[C@H]([C@H](O)CCN)NC(=O)[C@H]([C@H](O)[C@@H](O)c2ccc(O)cc2)NC(=O)[C@@H]2C[C@@H](O)CN2C(=O)[C@H]([C@@H](C)O)NC1=O` [CASPOFUNGIN]: the log10cfu with Candida albicans [1] came to 5.6; in the assay with Candida albicans [2], 4.6; in the assay on Candida albicans [3], 3.5; in the assay with Candida parapsilosis [4], 0; in the assay on Candida parapsilosis [5], 0; in the assay on Candida parapsilosis [6], 0. The log10cfu with Candida parapsilosis [7] was 0; with Candida parapsilosis [8], 5.1; in the assay with Candida parapsilosis [9], 5.2; in the assay on Candida parapsilosis [10] it was 4.5; with Candida parapsilosis [11] it was 4.2; in the assay with Candida parapsilosis [12] it was 3.6. Also, the log10cfu with Candida parapsilosis [13] is reported as 2.7; with Candida tropicalis [14], 6.4; in the assay with Candida tropicalis [15], 6.2; in the assay on Candida tropicalis [16], 5.7; with Candida tropicalis [17], 5.9; in the assay with Candida tropicalis [18] it was 5.7. The log10cfu with Candida tropicalis [19] was 5.7; in the assay with Candida tropicalis [20], 5.7; in the assay with Candida tropicalis [21] it was 5.4; with Candida tropicalis [22] it was 5; with Candida tropicalis [23], 3.3. Besides, the result with Candida albicans [24] was Active.
